Experimental data: ChEMBL document CHEMBL1149254, “The discovery of orally active triaminotriazine aniline amides as inhibitors of p38 MAP kinase” (J Med Chem, 2004)
Activity calls are given as the source filed them. The calls are words filed in the database; no cut-off is given here.

Columns and labels:
[1] = target: Mitogen-activated protein kinase 14 (Homo sapiens, UniProt Q16539); assay: Inhibition of human p38-alpha expressed in Escherichia coli
THP-1 = assay: Inhibition of LPS-induced TNFalpha production in human THP1 cells by ELISA; format: functional, cell-based
Procedure, shortened: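 THP-1 cells grown in RPMI 1640 with 10% FBS, 40000 cells/well. Compound or vehicle was added (1% DMSO final), then LPS at 1 μg/mL final. Cells were incubated overnight at 37 °C, 5% CO2. TNF in the supernatant was measured by sandwich ELISA: anti-human TNF capture, biotinylated polyclonal detection, streptavidin-peroxidase read-out.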

[2] = target: Protein kinase C delta type (Homo sapiens, UniProt Q05655); assay: Inhibition of PKCdelta
PBMC = assay: Inhibition of LPS-induced TNFalpha production in human PBMC by ELISA; format: functional, cell-based
Procedure, shortened: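 PBMC from healthy donors, isolated on ficoll, plated at 1×10^6 cells/mL in RPMI with 10% FBS. Compound was preincubated for 30 min, then cells were stimulated with 25 ng/mL LPS (final) for 6 h at 37 °C, 5% CO2. Supernatant TNF-α was measured by ELISA.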

[3] = target: Vascular endothelial growth factor receptor 2 (Homo sapiens, UniProt P35968); assay: Inhibition of KDR
[4] = Metabolic stability in mouse liver microsomes; format: ADME, Microsome
Mus musculus [5] = assay: Inhibition of LPS-induced TNFalpha release in BALB/c mouse at 5 mg/kg, po after 90 mins; format: functional, organism-based; design: dose 5 mg/kg
Procedure, shortened: (§1)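 Female BALB/c mice, 6–8 weeks old. Compound in 100% PEG 300 given by oral gavage 30 min before ip LPS (0.1 mL of 10 μg/mL in PBS). Blood was taken 90 min after LPS and serum TNF-α measured by ELISA. Mean ± SD, n = 8 mice per group.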

[6] = Clearance in mouse; format: ADME, organism-based; conditions: in vivo
Liver microsomes = assay: Metabolic stability in human liver microsomes; format: ADME, Microsome
[7] = target: cAMP-dependent protein kinase (PKA) (Homo sapiens, UniProt P22694+P17612+P22612); assay: Inhibition of PKA; format: protein assay
Rattus norvegicus = assay: Suppression of paw swelling in adjuvant arthritis Lewis rat model at 50 mg/kg, po BID
Mus musculus [8] = assay: Inhibition of LPS-induced TNFalpha release in BALB/c mouse administered at 10 mg/kg before 2 hrs of LPS challenge; format: functional, organism-based; design: dose 10 mg/kg
Procedure, shortened: (§2)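 BALB/c mouse LPS-TNF model. Compound was given at 10 mpk at time points from 30 min to 10 h before LPS challenge, and TNF suppression was assessed at each pretreatment interval.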

Mus musculus [9] = assay: Inhibition of LPS-induced TNFalpha release in BALB/c mouse administered at 10 mg/kg before 30 mins of LPS challenge; format: functional, organism-based; design: dose 10 mg/kg; procedure, shortened: as §2
[10] = target: T1, Tyrosine-protein kinase JAK3 (Homo sapiens, UniProt P52333); assay: Inhibition of JAK3
T1 sequence (P52333 whole entry): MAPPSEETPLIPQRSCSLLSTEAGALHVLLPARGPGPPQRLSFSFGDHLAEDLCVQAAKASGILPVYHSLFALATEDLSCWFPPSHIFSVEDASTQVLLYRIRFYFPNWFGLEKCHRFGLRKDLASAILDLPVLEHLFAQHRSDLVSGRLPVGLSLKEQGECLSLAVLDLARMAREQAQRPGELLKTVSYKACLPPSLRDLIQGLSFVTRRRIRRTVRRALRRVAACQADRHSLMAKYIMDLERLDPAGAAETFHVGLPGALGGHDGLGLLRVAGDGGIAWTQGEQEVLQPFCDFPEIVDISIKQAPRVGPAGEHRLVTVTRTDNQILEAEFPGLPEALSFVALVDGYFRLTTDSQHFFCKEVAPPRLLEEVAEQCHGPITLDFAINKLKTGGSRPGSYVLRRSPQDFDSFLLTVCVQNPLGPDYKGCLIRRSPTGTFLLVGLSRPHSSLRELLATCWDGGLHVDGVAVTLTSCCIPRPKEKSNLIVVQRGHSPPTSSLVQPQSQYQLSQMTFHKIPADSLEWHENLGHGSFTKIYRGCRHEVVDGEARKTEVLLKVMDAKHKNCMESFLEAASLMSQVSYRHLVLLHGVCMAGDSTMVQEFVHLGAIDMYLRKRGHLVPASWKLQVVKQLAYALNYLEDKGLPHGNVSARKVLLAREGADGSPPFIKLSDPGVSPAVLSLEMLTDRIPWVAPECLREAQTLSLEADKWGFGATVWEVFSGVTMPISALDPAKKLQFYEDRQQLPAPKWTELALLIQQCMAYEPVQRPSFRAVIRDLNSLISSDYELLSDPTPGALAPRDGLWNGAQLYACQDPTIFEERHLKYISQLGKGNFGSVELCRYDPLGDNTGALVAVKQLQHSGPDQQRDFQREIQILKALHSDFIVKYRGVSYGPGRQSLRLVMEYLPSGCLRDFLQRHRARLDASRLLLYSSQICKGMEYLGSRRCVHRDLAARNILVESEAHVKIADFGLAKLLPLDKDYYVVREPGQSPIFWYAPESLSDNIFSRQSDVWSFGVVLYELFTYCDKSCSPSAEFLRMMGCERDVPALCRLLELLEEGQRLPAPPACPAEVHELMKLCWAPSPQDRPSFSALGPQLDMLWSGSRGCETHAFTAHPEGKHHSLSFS

[11] = target: Protein kinase C alpha type (Homo sapiens, UniProt P17252); assay: Inhibition of PKCalpha
[12] = Half life in mouse; format: ADME, organism-based; conditions: in vivo
[13] = target: Mitogen-activated protein kinase 11 (Homo sapiens, UniProt Q15759); assay: Inhibition of human p38beta
[14] = target: MAP kinase-activated protein kinase 2 (Homo sapiens, UniProt P49137); assay: Inhibition of MK2
[15] = target: Tyrosine-protein kinase Lck (Homo sapiens, UniProt P06239); assay: Inhibition of LCK
Mus musculus [16] = assay: Inhibition of LPS-induced TNFalpha release in po dosed BALB/c mouse after 90 mins; format: functional; conditions: 1.5 h; procedure, shortened: as §1
[17] = Cytotoxicity against phytohemagglutininin-stimulated human T blast cells at 30 uM after 24 hrs relative to control; format: cell-based; conditions: t-cell
Procedure, shortened: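 PBMC T cells (1.25×10^6/mL) stimulated with 5 μg/mL PHA for 4 days to give dividing blasts. Blasts at 1.5×10^6/mL were exposed to 30 μM compound in RPMI with 10% FBS and 0.003% DMSO final, for 24 h at 37 °C, 5% CO2. Viability was read as metabolic activity by AlamarBlue and expressed relative to control.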

[18] = target: T2, Inhibitor of nuclear factor kappa-B kinase subunit beta (Homo sapiens, UniProt O14920); assay: Inhibition of human IKK2beta
T2 sequence (O14920 whole entry): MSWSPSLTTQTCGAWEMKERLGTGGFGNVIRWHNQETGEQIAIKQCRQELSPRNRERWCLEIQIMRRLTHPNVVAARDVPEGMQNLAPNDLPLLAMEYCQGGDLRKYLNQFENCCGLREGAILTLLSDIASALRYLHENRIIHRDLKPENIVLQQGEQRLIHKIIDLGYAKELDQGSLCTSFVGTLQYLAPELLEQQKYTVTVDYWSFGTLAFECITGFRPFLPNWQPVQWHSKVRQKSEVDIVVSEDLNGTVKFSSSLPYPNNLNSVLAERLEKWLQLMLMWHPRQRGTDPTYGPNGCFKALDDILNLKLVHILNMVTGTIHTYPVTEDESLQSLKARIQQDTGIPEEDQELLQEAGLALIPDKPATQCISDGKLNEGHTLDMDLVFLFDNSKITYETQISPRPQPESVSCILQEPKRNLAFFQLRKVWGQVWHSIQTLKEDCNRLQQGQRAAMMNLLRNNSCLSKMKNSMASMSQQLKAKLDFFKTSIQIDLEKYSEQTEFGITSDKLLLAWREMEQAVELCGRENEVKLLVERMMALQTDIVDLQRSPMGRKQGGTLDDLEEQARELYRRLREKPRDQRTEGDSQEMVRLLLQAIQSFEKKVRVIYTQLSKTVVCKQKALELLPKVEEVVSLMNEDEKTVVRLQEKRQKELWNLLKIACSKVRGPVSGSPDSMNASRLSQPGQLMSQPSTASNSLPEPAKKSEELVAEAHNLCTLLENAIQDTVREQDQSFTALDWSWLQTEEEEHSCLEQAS

[19] = Bioavailability in mouse; format: ADME, organism-based; conditions: in vivo
[20] = target: T3, Tyrosine-protein kinase ZAP-70 (Homo sapiens, UniProt P43403); assay: Inhibition of Zap70
T3 sequence (P43403 whole entry): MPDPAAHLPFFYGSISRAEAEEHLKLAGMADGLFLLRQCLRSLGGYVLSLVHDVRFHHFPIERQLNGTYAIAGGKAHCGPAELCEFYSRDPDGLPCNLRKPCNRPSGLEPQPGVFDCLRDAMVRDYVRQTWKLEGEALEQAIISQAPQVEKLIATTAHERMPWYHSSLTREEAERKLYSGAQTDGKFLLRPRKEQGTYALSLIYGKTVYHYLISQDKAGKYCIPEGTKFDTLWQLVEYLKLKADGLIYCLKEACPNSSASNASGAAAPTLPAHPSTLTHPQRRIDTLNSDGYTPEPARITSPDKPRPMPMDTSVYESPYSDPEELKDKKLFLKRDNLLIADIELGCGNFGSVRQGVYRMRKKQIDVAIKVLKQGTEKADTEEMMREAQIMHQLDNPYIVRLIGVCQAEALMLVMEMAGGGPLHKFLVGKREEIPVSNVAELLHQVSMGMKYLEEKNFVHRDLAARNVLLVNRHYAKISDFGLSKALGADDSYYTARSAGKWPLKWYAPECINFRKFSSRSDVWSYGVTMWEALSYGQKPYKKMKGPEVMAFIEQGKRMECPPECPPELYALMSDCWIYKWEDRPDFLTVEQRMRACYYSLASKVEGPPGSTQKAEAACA

Mitogen-activated protein kinase 14, sequence (Q16539 whole entry): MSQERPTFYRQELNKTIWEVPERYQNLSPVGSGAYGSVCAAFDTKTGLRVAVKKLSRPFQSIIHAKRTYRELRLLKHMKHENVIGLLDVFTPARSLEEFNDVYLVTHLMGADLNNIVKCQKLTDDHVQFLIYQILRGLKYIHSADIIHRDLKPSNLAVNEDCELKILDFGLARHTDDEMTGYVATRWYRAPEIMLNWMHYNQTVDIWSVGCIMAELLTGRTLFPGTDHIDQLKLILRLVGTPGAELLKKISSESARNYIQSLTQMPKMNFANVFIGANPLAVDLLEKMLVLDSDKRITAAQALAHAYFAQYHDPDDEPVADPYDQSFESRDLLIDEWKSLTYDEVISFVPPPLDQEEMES
Mitogen-activated protein kinase 11, sequence (Q15759 whole entry): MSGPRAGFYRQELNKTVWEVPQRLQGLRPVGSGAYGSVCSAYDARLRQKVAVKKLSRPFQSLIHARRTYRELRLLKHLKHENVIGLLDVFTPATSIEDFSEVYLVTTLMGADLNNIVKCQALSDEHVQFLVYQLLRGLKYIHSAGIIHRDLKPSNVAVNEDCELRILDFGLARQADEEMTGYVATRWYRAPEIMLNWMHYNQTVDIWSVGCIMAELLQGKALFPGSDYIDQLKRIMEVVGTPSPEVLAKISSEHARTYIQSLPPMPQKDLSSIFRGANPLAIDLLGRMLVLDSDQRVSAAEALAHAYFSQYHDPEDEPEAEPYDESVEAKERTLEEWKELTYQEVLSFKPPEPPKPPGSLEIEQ
Protein kinase C delta type, sequence (Q05655 whole entry): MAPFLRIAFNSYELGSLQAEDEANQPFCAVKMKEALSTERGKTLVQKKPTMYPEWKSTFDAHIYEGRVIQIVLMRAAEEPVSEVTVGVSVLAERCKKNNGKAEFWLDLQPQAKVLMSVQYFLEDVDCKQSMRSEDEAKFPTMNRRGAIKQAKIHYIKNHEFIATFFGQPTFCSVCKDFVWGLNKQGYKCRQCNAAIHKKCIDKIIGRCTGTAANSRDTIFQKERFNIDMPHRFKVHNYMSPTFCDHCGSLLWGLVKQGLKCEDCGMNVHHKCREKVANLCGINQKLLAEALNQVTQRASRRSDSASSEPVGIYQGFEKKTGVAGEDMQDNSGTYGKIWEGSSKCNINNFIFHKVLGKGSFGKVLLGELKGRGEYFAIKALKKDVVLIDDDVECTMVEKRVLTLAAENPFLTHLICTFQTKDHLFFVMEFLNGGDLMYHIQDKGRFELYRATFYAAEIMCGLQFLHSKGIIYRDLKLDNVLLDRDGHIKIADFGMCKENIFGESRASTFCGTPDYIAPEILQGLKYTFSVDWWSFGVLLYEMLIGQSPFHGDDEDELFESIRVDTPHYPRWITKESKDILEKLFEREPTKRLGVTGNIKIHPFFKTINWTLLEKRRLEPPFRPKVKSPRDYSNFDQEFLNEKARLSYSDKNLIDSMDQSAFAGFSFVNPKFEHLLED
Tyrosine-protein kinase Lck, sequence (P06239 whole entry): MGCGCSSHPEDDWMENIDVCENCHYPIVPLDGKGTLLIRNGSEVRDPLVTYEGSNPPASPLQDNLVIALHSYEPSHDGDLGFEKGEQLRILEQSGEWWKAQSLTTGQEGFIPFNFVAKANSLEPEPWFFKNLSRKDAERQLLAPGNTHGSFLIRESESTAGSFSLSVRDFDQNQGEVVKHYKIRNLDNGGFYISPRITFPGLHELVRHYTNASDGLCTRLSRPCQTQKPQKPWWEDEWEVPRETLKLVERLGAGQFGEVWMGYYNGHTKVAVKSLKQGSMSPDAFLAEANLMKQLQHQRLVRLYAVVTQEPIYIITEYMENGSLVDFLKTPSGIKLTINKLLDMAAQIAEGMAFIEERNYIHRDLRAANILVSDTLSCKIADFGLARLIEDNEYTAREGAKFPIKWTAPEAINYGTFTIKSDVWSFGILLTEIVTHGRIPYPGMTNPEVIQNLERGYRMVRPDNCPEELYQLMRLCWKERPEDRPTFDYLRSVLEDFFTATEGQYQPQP
MAP kinase-activated protein kinase 2, sequence (P49137 whole entry): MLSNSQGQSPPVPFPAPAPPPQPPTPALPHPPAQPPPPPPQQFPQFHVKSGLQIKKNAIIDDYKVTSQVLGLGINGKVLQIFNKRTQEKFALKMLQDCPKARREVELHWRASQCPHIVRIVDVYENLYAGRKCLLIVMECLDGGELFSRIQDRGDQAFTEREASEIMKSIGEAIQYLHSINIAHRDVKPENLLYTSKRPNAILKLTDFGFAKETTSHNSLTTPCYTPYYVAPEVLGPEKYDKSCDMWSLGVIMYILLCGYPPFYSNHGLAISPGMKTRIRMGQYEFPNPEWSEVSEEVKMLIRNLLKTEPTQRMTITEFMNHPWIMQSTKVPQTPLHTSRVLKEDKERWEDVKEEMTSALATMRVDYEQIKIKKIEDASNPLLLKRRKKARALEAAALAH
Vascular endothelial growth factor receptor 2, sequence (P35968 whole entry): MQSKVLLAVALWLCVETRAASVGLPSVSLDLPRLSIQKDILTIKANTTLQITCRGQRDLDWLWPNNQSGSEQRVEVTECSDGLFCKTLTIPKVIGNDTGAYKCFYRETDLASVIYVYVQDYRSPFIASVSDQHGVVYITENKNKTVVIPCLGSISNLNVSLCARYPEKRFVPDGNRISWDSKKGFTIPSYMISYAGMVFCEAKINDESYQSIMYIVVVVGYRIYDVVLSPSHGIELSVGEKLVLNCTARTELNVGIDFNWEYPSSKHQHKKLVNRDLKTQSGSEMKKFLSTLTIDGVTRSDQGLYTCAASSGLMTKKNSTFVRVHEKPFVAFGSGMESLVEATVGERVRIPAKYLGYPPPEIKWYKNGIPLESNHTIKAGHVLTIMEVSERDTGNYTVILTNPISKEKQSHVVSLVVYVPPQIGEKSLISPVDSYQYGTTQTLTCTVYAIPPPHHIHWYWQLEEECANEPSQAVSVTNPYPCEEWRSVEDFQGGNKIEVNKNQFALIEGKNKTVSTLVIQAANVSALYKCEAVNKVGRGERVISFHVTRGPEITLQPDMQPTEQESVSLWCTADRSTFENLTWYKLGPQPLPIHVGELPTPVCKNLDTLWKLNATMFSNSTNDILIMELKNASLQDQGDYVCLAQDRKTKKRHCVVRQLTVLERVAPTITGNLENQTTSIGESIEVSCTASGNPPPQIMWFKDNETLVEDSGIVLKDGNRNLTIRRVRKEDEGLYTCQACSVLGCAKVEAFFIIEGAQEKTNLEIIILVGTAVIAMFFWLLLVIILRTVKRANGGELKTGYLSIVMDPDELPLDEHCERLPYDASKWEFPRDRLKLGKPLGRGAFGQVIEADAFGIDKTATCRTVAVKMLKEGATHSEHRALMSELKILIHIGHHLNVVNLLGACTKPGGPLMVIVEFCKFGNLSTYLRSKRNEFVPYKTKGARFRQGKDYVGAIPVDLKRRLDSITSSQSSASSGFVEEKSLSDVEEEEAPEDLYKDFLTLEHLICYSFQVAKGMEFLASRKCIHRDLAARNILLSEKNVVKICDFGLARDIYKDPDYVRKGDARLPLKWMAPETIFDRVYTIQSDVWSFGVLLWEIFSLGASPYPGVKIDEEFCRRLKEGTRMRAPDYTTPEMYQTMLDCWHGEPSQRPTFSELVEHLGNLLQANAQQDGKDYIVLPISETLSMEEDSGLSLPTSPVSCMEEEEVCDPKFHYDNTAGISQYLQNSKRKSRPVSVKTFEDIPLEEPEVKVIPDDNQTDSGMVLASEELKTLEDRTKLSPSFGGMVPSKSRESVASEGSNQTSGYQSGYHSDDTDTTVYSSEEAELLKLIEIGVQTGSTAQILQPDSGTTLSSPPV

With CONC(=O)c1ccc(C)c(Nc2nc(N(C)CC(C)(C)C)nc(N3CCNCC3)n2)c1 as the molecule, how does the IC50 [1] read?
Its IC50 is 18 nM.

What about the IC50 (THP-1) of the same molecule?
Its IC50 is 120 nM.

Which IC50 [1] does the source give for Cc1ccc(C(N)=O)cc1Nc1nc(NCC(C)C)nc(N[C@H]2CCNC2)n1 here?
Its IC50 is 73 nM.

And the IC50 (THP-1)?
The IC50 was > 5000 nM.

What does the source list for CCNC(=O)c1ccc(C)c(Nc2nc(N[C@H]3CCNC3)nc(N(C)CC(C)(C)C)n2)c1?
IC50 [1]: 31 nM; IC50 (THP-1): 140 nM

Which IC50 [1] does the source give for Cc1ccc(C(N)=O)cc1Nc1nc(N)nc(NC[C@@H]2CC[C@H]3C[C@@H]2C3(C)C)n1 here?
Its IC50 is 5900 nM.

With Cc1ccc(C(=O)NC(C)C)cc1Nc1nc(N[C@H]2CCNC2)nc(N(C)CC(C)(C)C)n1 as the molecule, how does the IC50 [1] read?
Its IC50 is 51 nM.

What about the IC50 (THP-1) of the same molecule?
Its IC50 is 150 nM.

Which IC50 [2] does the source give for CONC(=O)c1ccc(C)c(Nc2nc(N(C)CC(C)(C)C)nc(N3CCCN(C)CC3)n2)c1 here?
The IC50 was > 10 µM.

What about the IC50 (PBMC) of the same molecule?
The IC50 was 4.6 nM.

And the IC50 [3]?
Its IC50 is > 10 µM.

And the Stability [4]?
Its Stability is 0.8 nmol/mg/min.

And the Activity (Mus musculus [5])?
The Activity was “Active”.

And the clearance [6]?
Its clearance is 107 mL/min/kg.

And the Stability (Liver microsomes)?
The Stability was 0.2 nmol/mg/min.

And the IC50 [7]?
The IC50 was > 10 µM.

What about the IC50 [1] of the same molecule?
Its IC50 is 44 nM.

What about the Activity (Rattus norvegicus) of the same molecule?
The Activity was 50%.

What about the Activity (Mus musculus [8]) of the same molecule?
Its Activity is “Active”.

And the Activity (Mus musculus [9])?
Its Activity is “Active”.

And the IC50 [10]?
Its IC50 is > 10 µM.

What about the IC50 [11] of the same molecule?
Its IC50 is > 10 µM.

And the IC50 (THP-1)?
Its IC50 is 85 nM.

And the half-life [12]?
Its half-life is 42 min.

What about the IC50 [13] of the same molecule?
The IC50 was 22 nM.

And the IC50 [14]?
Its IC50 is > 10 µM.

And the IC50 [15]?
The IC50 was > 10 µM.

What about the ED50 (Mus musculus [16]) of the same molecule?
Its ED50 is 3 mg/kg.

And the Activity [17]?
Its Activity is 70%.

What about the IC50 [18] of the same molecule?
Its IC50 is > 10 µM.

What about the bioavailability [19] of the same molecule?
The bioavailability was 8%.

And the IC50 [20]?
Its IC50 is > 50 µM.

For Cc1ccc(C(N)=O)cc1Nc1nc(N[C@H]2CCNC2)nc(N(C)CC(C)(C)C)n1, which IC50 [1] is on record?
The IC50 was 24 nM.

And the IC50 (THP-1)?
The IC50 was 167 nM.

With COCCNC(=O)c1ccc(C)c(Nc2nc(N[C@H]3CCNC3)nc(N(C)CC(C)(C)C)n2)c1 as the molecule, how does the IC50 [1] read?
The IC50 was 264 nM.

And the IC50 (THP-1)?
The IC50 was 680 nM.

With Cc1ccc(C(N)=O)cc1Nc1nc(N[C@H]2CCNC2)nc(N(C)CC(C)C)n1 as the molecule, how does the IC50 [1] read?
The IC50 was 28 nM.

And the IC50 (THP-1)?
Its IC50 is 325 nM.

With Cc1ccc(C(=O)NCc2ccccc2)cc1Nc1nc(N[C@H]2CCNC2)nc(N(C)CC(C)(C)C)n1 as the molecule, how does the IC50 [1] read?
The IC50 was 64 nM.

And the IC50 (THP-1)?
Its IC50 is 85 nM.

Which IC50 [1] does the source give for Cc1ccc(C(N)=O)cc1Nc1nc(N[C@H]2CCNC2)nc(N(C)CC(C)c2ccccc2)n1 (stereo partly drawn) here?
Its IC50 is 84 nM.

What about the IC50 (THP-1) of the same molecule?
Its IC50 is 2600 nM.
